Assay results reported in ChEMBL document CHEMBL3576779, “Cyclic colisporifungin and linear cavinafungins, antifungal lipopeptides isolated from Colispora cavincola” (J Nat Prod, 2015).
Values after ≈ are worked out from the molar mass of the structure shown. Active and inactive are the calls of the source. The calls are words filed in the database; no cut-off is given here. Non-standard residues stand in square brackets, D forms with d. Residues, ends and D or L forms follow the SMILES beside them. *: point of attachment. Pro(4R-Me) = C[C@H]1CN[C@H](C(=O)O)C1; Oleoyl = CCCCCCCC/C=C\CCCCCCCC(=O)*; hSer = N[C@@H](CCO)C(=O)O; Alaol = C[C@@H](CO)N*

Tests used:
Candida tropicalis = assay: Antifungal activity against Candida tropicalis ATCC 750 after 24 hrs by 2-fold serial dilution method; format: functional; details: ATCC 750, 24 h
In short: (§1)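 Cells were inoculated at 10^5 CFU/mL into 2-fold serial compound dilutions in growth medium and incubated at 37 °C. The MIC was recorded after 24 h as the lowest concentration inhibiting visible growth. Where given, the MIC80 is 80% inhibition, reported as prominent inhibition.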

Pichia kudriavzevii = assay: Antifungal activity against Candida krusei ATCC 6258 after 24 hrs by 2-fold serial dilution method; format: functional; details: ATCC 6258, 24 h; in short: as §1
Candida parapsilosis = assay: Antifungal activity against Candida parapsilosis ATCC 22019 after 24 hrs by 2-fold serial dilution method; format: functional; details: ATCC 22019, 24 h; in short: as §1
Candida albicans [1] = assay: Antifungal activity against Candida albicans MY1055 after 24 hrs by 2-fold serial dilution method in presence of 50% mouse serum; format: functional; details: MY1055, 24 h
Candida albicans [2] = assay: Antifungal activity against Candida albicans MY1055 after 24 hrs by 2-fold serial dilution method; format: functional; details: MY1055, 24 h; in short: as §1
Nakaseomyces glabratus [3] = assay: Antifungal activity against Candida glabrata ATCC 90030 after 24 hrs by 2-fold serial dilution method; format: functional; details: ATCC 90030, 24 h; in short: as §1
Clavispora lusitaniae = assay: Antifungal activity against Clavispora lusitaniae ATCC 34449 after 24 hrs by 2-fold serial dilution method; format: functional; details: ATCC 34449, 24 h; in short: as §1
Aspergillus fumigatus [4] = assay: Antifungal activity against Aspergillus fumigatus MF5668 after 48 hrs by 2-fold serial dilution method; format: functional; details: MF5668, 48 h
In short: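 Broth microdilution MIC test: the inoculum was 10^5 CFU/mL, with a 2-fold serial dilution of compound in growth medium at 37 °C. The MIC was read after 48 h incubation as the lowest concentration inhibiting visible growth. Where given, the MIC80 is 80% inhibition, reported as prominent inhibition.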

Aspergillus fumigatus [5] = assay: Antifungal activity against Aspergillus fumigatus ATCC 46645 assessed as growth inhibition after 24 hrs by checkerboard method; format: functional, organism-based; details: ATCC 46645, 24 h
In short: (§2)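 Checkerboard of double dilutions: caspofungin at final 0.24–0.00018 μg/mL (columns) crossed with test compound at final 8–0.015 μg/mL (rows) in the central 80 wells of one plate. Caspofungin dose–response curves gave IC50 values at each compound level.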

Aspergillus fumigatus [6] = assay: Antifungal activity against Aspergillus fumigatus ATCC 46645 after 24 hrs by resazurin test in presence of caspofungin; format: functional; details: ATCC 46645, 24 h
In short: (§3)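 Tested with and without sublethal caspofungin (0.015 μg/mL for A. fumigatus, 0.03 μg/mL for C. albicans) at 37 °C for 24 h. Resazurin 0.002% added 3–4 h before reading; fluorescence read at ex 570/em 615 nm. C. albicans was grown overnight in SDB, set to OD600 0.25 in RPMI-modified medium (pH 7.1) and diluted 1:10. Run in triplicate.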

Nakaseomyces glabratus [7] = assay: Antifungal activity against Candida glabrata MY992 at 8 ug/ml after 24 hrs by resazurin test; format: functional, organism-based
Candida albicans [8] = assay: Antifungal activity against Candida albicans MY1055 at 8 ug/ml after 24 hrs by resazurin test; format: functional, organism-based; in short: as §3
Candida albicans [9] = assay: Antifungal activity against Candida albicans MY1055 after 24 hrs by resazurin test in presence of caspofungin; format: functional; details: MY1055, 24 h; in short: as §3
Aspergillus fumigatus [10] = assay: Antifungal activity against Aspergillus fumigatus ATCC 46645 at 8 ug/ml after 24 hrs by resazurin test; format: functional, organism-based; in short: as §3
Aspergillus fumigatus [11] = assay: Potentiation of caspofungin-induced antifungal activity against Aspergillus fumigatus ATCC 46645 at 2 ug/ml after 24 hrs by checkerboard method relative to control; format: functional; in short: as §2
Candida albicans [12] = assay: Potentiation of caspofungin-induced antifungal activity against Candida albicans MY1055 at 1 ug/ml after 24 hrs by checkerboard method; format: functional, organism-based; in short: as §2

MIC (Aspergillus fumigatus [6]) [µg/mL]	MIC (Candida albicans [9]) [µg/mL]	SMILES	MIC (Candida tropicalis) [µg/mL]	MIC (Pichia kudriavzevii) [µg/mL]	MIC (Candida parapsilosis) [µg/mL]	MIC (Candida albicans [1]) [µg/mL]	MIC (Candida albicans [2]) [µg/mL]	MIC (Nakaseomyces glabratus [3]) [µg/mL]	MIC (Clavispora lusitaniae) [µg/mL]	MIC (Aspergillus fumigatus [4]) [µg/mL]	MIC80 (Aspergillus fumigatus [4]) [µg/mL]	IC50 (Aspergillus fumigatus [5]) [nM]	Activity (Nakaseomyces glabratus [7])	Activity (Candida albicans [8])	Activity (Aspergillus fumigatus [10])	fold change (FC) (Aspergillus fumigatus [11])	Activity (Candida albicans [12])
		CCCCCCCC/C=C\CCCCCCCC(=O)N[C@H](C(=O)N1C[C@H](C)C[C@H]1C(=O)N[C@H](C(=O)N[C@@H](CCOC(C)=O)C(=O)N[C@@H](C)C=O)C(C)C)[C@@H](C)O (Oleoyl-T[Pro(4R-Me)]V[hSer](Ac)A-aldehyde)	0.5 (≈ 0.631 µM)	4 (≈ 5.05 µM)	2 (≈ 2.53 µM)	> 32	2 (≈ 2.53 µM)	2 (≈ 2.53 µM)	2 (≈ 2.53 µM)	> 32	8 (≈ 10.1 µM)						
		CCCCCCCC/C=C\CCCCCCCC(=O)N[C@H](C(=O)N1C[C@H](C)C[C@H]1C(=O)N[C@H](C(=O)N[C@@H](CCO)C(=O)N[C@@H](C)C=O)C(C)C)[C@@H](C)O (Oleoyl-T[Pro(4R-Me)]V[hSer]A-aldehyde)	0.5 (≈ 0.667 µM)	2 (≈ 2.67 µM)	2 (≈ 2.67 µM)	> 32	2 (≈ 2.67 µM)	2 (≈ 2.67 µM)	2 (≈ 2.67 µM)	> 32	8 (≈ 10.7 µM)						
		CCCCCCCC/C=C\CCCCCCCC(=O)N[C@H](C(=O)N1C[C@H](C)C[C@H]1C(=O)N[C@H](C(=O)N[C@@H](CCO)C(=O)N[C@@H](C)CO)C(C)C)[C@@H](C)O (Oleoyl-T[Pro(4R-Me)]V[hSer]-Alaol)	> 32	> 32	> 32		> 32	> 32	> 32								
		CC[C@H](C)C[C@H](C)CCCCCCCCC(=O)N[C@H]1C[C@@H](O)[C@@H](NCCN)NC(=O)[C@@H]2[C@@H](O)CCN2C(=O)[C@H]([C@H](O)CCN)NC(=O)[C@H]([C@H](O)[C@@H](O)c2ccc(O)cc2)NC(=O)[C@@H]2C[C@@H](O)CN2C(=O)[C@H]([C@@H](C)O)NC1=O [CASPOFUNGIN]										33					
4	2	CCCCCCCCCCCC(=O)N[C@@H](CCC(N)=O)C(=O)N[C@@H]1C(=O)NCCC(=O)N[C@H](Cc2c[nH]c3ccccc23)C(=O)N[C@@H](CO)C(=O)N[C@H](Cc2ccccc2)C(=O)O[C@@H]1C											inactive	inactive	inactive	5.3	Active
